Assay results taken from PubChem BioAssay AID504649 (Molecular Libraries Program, Specialized Chemistry Center, …, 2011).
Active and inactive are the calls of the source.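 How the source made its calls: active means half-maximal inhibitory concentration IC50 of 10 µM or lower; inactive means the rest.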

target: Transitional endoplasmic reticulum ATPase (Homo sapiens) (UniProt P55072); assay: p97-dependent UbG76V-GFP degradation inhibitors in cells, SAR follow-up, imaging, HeLa, round 3 (AID 504649); settings: not given
Sequence (P55072 whole entry, looked up): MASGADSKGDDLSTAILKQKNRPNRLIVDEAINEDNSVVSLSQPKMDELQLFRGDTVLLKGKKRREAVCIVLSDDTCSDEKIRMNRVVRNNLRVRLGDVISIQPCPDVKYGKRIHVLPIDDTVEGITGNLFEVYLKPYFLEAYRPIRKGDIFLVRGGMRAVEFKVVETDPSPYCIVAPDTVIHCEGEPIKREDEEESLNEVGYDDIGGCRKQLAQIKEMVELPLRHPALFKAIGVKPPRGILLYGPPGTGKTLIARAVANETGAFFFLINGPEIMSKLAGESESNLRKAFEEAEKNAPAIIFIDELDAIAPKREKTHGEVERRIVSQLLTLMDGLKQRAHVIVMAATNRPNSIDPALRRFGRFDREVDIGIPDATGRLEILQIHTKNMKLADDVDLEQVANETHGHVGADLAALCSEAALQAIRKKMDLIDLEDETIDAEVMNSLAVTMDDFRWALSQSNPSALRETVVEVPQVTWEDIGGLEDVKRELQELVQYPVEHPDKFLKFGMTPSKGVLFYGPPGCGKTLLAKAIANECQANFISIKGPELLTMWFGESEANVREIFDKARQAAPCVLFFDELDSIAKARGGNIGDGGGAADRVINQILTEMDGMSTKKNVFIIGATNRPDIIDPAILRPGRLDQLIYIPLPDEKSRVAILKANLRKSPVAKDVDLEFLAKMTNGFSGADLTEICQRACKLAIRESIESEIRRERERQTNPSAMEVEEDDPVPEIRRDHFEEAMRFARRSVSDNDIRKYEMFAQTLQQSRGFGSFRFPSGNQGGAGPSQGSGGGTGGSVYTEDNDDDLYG
Procedure, shortened: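 Assay system: HeLa cells expressing UbG76V-GFP proteasome degradation reporter; times: MG132 pre-treatment 1 h, GFP imaging 70–170 min into chase; measured by: imaged GFP fluorescence intensity, ~500 cells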

Row | IC50 | Structure (SMILES)
1 | inactive | COc1cccc2c(NCc3ccccc3)nc(Nc3nc4ccccc4s3)nc12
2 | 8 µM | COc1cccc2c(NCc3ccccc3)nc(N3CCN(C(C)=O)c4ccccc43)nc12
3 | 7 µM | c1ccc(CNc2nc(N3CCc4ccccc4C3)nc3ccccc23)cc1
4 | 3.5 µM | c1ccc(CNc2nc(N3CCOc4ccccc43)nc3c2CCCC3)cc1
5 | > 20 µM (inactive) | COc1cccc2c(NCc3ccccc3)nc(N3CCN(C(C)=O)CC3)nc12
6 | inactive | Clc1ccccc1-c1nc(N2CCCc3ccccc32)c2ccccc2n1
7 | 2.9 µM | Nc1nc2ccccc2n1-c1nc(NCc2ccccc2)c2ccccc2n1
8 | 5 µM | c1ccc(CNc2nc(N3CCOc4ccccc43)nc3c(-c4ccccc4)cccc23)cc1
9 | > 20 µM (inactive) | COc1cccc2c(NCc3ccccc3)nc(-n3c(N)nc4cc(Cl)c(Cl)cc43)nc12
10 | 7.8 µM | COc1cccc2c(NCc3ccccc3)nc(N3CCN(C)c4ccccc43)nc12
11 | 4.2 µM | COc1cccc2c(NCc3ccccc3)nc(NCC3CCCCC3)nc12
12 | inactive | Nc1nc2ccccc2n1-c1nccc(NCc2ccccc2)n1
13 | 3.8 µM | OCCOc1cccc2c(NCc3ccccc3)nc(N3CCOc4ccccc43)nc12
14 | inactive | COc1cccc2c(NCc3ccccn3)nc(N3CCOc4ccccc43)nc12
15 | 2.8 µM | COc1cccc2c(NCc3ccccc3)nc(Nc3ccccc3O)nc12
16 | inactive | COc1cccc2c(NCc3ccccn3)nc(N3CCNc4ccccc43)nc12
17 | 5.4 µM | COc1cccc2c(NCc3ccccc3)nc(Nc3cccc(Cl)c3)nc12
18 | 3 µM | COc1cccc2c(NCc3cccs3)nc(N3CCOc4ccccc43)nc12
19 | 3.3 µM | COc1cccc2c(NCc3ccccc3)nc(N3CCOc4ccccc43)nc12
20 | 7.3 µM | COc1cccc2c(NCc3ccc(O)cc3)nc(N3CCOc4ccccc43)nc12
21 | 6.8 µM | COc1cccc2c(NCc3ccccc3)nc(-n3c(N)nc4cc(F)ccc43)nc12
22 | 9.2 µM | CN(c1ccccc1)c1nc(NCc2ccccc2)c2ccccc2n1
23 | 2.5 µM | COc1cccc2c(NCc3ccccc3)nc(-n3c(N)nc4cc(C)ccc43)nc12
24 | > 20 µM (inactive) | COc1cccc2c(NCc3ccccc3)nc(N(C)Cc3ccccc3)nc12
25 | 0.96 µM | COc1ccc2c(c1)nc(N)n2-c1nc(NCc2ccccc2)c2cccc(OC)c2n1
26 | 3.7 µM | COc1cccc2c(NCc3ccc(F)cc3)nc(N3CCOc4ccccc43)nc12

Row | IC50 | Structure (SMILES)
27 | 5 µM | COc1cccc2c(NCc3ccccc3)nc(-n3c(=O)oc4ccccc43)nc12
28 | 0.9 µM | COc1cccc2c(NCc3ccccc3)nc(-n3c(N)nc4ccccc43)nc12
29 | 1.8 µM | Nc1nc2ccccc2n1-c1nc2c(c(NCc3ccccc3)n1)CCCC2
30 | 3.7 µM | COc1cccc2c(NCc3ccccc3)nc(N3CCNc4ccccc43)nc12
31 | 4.5 µM | COc1cccc2c(NCc3ccccc3N(C)C)nc(N3CCOc4ccccc43)nc12
32 | 2.6 µM | COc1cccc2c(NCc3ccccc3)nc(-n3c(N)nc4c(C)cccc43)nc12
33 | 8.2 µM | COc1cccc2c(NCC3CCCCC3)nc(N3CCOc4ccccc43)nc12
34 | 9 µM | COc1ccc(-c2cccc3c(NCc4ccccc4)nc(N4CCOc5ccccc54)nc23)cc1
35 | 6 µM | COc1cccc2c(NCc3ccccc3O)nc(N3CCOc4ccccc43)nc12
36 | 7.1 µM | COc1cccc2c(NCc3ccccc3)nc(Nc3cc(C)cc(F)c3)nc12
37 | 5.3 µM | CCN(CC)CCOc1cccc2c(NCc3ccccc3)nc(N3CCOc4ccccc43)nc12
38 | 7.7 µM | Oc1cccc2c(NCc3ccccc3)nc(N3CCOc4ccccc43)nc12
39 | 5.4 µM | COc1cccc2c(NCc3ccccc3)nc(-n3c(N)nc4c(F)cccc43)nc12
40 | inactive | COc1cccc2c(NCc3cccc(N(C)C)c3)nc(N3CCOc4ccccc43)nc12
41 | 6.4 µM | c1ccc(CNc2nc(N3CCOc4ccccc43)nc3ccsc23)cc1
42 | inactive | COc1cccc2c(NCc3ccccc3)nc(NCc3cncs3)nc12
43 | 4.8 µM | COc1cccc2c(NCc3ccccc3)nc(Nc3cccc(F)c3)nc12
44 | 6.5 µM | COCCOc1cccc2c(NCc3ccccc3)nc(N3CCOc4ccccc43)nc12
45 | 1.8 µM | COc1cccc2c(NCc3ccccc3)nc(NCc3cccs3)nc12
46 | 8.1 µM | c1ccc2c(c1)OCCN2c1nc(N2CCOc3ccccc32)c2ccccc2n1
47 | 2.1 µM | COc1cccc2c(NCc3ccccc3)nc(NC(C)c3ccccc3)nc12 (stereo not given)
48 | inactive | CC(C)Nc1nc(Nc2cccc(Cl)c2)nc2ccccc12
49 | > 20 µM (inactive) | COc1cccc2c(NCc3cncs3)nc(N3CCOc4ccccc43)nc12
50 | 7.8 µM | COc1cccc2c(NCc3ccccc3)nc(Nc3nc4ccccc4n3C)nc12
51 | 7.7 µM | N#CCOc1cccc2c(NCc3ccccc3)nc(N3CCOc4ccccc43)nc12
52 | inactive | Cc1nc(N2CCOc3ccccc32)nc(NCc2ccccc2)c1C

same assay, conditions: at 20 µM (top of the series)

Row | inhibition | Structure (SMILES)
53 | inactive | COc1cccc2c(NCc3ccccc3)nc(-n3c(N)nc4cc(C)c(C)cc43)nc12
54 | inactive | COc1cccc2c(NCc3ccccc3)nc(NC(N)=O)nc12
55 | inactive | COc1cccc2c(NCc3ccccc3)nc(-n3cnc4ccccc43)nc12
